Experimental data reported in ChEMBL document CHEMBL4428090, “Modeling, Synthesis, and Biological Evaluation of Potential Retinoid X Receptor (RXR)-Selective Agonists: Analogues of 4-[1-(3,5,5,8,8-Pentamethyl-5,6,7,8-tetrahydro-2-naphthyl)ethynyl]benzoic Acid (Bexarotene) and 6-(Ethyl(5,5,8,8-tetrahydronaphthalen-2-yl)amino)nicotinic Acid (NEt-TMN)” (J Med Chem, 2016).
The source made the active and inactive calls. No cut-off for these calls is given here.

Biological target: T1, Retinoic acid receptor RXR-alpha/oxysterols receptor LXR-alpha (Homo sapiens, UniProt P19793+Q13133)
T1 sequence (P19793 whole entry): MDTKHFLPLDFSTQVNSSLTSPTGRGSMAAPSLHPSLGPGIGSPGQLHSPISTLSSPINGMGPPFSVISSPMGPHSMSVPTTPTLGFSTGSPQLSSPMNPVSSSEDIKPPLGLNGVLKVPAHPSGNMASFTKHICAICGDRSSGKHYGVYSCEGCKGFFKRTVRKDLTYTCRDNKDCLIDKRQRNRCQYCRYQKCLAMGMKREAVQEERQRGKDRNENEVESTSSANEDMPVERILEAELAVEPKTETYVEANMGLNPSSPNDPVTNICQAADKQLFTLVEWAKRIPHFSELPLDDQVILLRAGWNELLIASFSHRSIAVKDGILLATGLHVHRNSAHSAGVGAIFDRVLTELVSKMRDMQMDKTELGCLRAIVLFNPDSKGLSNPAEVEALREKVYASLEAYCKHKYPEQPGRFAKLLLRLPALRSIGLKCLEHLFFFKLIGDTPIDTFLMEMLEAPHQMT
T1 sequence (Q13133 whole entry): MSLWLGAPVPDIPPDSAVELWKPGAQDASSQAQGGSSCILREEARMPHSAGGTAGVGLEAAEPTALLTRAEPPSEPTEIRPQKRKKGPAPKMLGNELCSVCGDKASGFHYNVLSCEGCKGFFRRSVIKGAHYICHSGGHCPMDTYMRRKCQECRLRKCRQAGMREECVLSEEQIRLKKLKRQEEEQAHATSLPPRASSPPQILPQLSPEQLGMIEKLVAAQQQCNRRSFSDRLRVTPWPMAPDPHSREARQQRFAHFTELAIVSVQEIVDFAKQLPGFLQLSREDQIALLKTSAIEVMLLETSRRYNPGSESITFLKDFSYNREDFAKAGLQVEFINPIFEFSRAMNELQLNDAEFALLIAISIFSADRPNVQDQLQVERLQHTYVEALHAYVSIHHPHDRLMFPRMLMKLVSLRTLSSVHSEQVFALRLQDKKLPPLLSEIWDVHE
Assay: Agonist activity at human RXRalpha/LXRalpha expressed in human HCT116 cells assessed as reduction in SREBP-mediated transcription activity at 100 nM incubated for 24 hrs by luciferase reporter gene assay relative to bexarotene
Format: cell-based
Design: scale not given: the % may be the effect or the level left
Conditions: 0.1 µM
In short: (§1)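 HCT116 cells co-transfected for 24 h with 100 ng pBP1c(6500)-Luc (about 6500 bp murine SREBP-1c promoter), 10 ng human LXRα and 20 ng renilla. Treated 24 h with compound at 100 nM, alone or with 100 nM TO901317. Luciferase output. Three independent assays in triplicate; bexarotene = 100%.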

Activity	Structure (SMILES)
54 to 79%	CCN(c1ccc(C(=O)O)c(F)c1)c1ccc2c(c1)C(C)(C)CCC2(C)C
54 to 79%	CCN(c1ccc(C(=O)O)cc1)c1ccc2c(c1)C(C)(C)CCC2(C)C

Organism: Homo sapiens
Assay: Selectivity index, ratio of agonist activity at human RARalpha expressed in HEK293 cells assessed as increase in RARE-mediated transcription relative to bexarotene to agonist activity at human RXRalpha expressed in human HCT116 cells assessed as increase in RXRE-mediated transcription relative to bexarotene
Format: cell-based
Conditions: not given
In short: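 HEK293 cells (60,000/well) transfected for 24 h with 250 ng pTK-DR5(X2)-Luc, 25 ng human RARα and 20 ng renilla. Treated 24 h at 100 nM; activity expressed as a percentage of all-trans-retinoic acid. This RARE activity is divided by 100 nM RXRE activity, with the bexarotene ratio set to 1.0.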

Structure (SMILES)	Ratio
CC1=C(/C=C/C(C)=C/C=C/C(C)=C/C(=O)O)C(C)(C)CCC1	9.5
CCN(c1ccc(C(=O)O)c(F)c1)c1ccc2c(c1)C(C)(C)CCC2(C)C	0.35 to 0.37

Test system: not listed separately
Assay: Lipid risk index, ratio of agonist activity at human RXRalpha/LXRalpha expressed in human HCT116 cells assessed as reduction in SREBP-mediated transcription activity to agonist activity at human RXRalpha expressed in human HCT116 cells assessed as increase in RXRE-mediated transcription
Conditions: not given
In short: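 Lipid risk index: SREBP-promoter luciferase activity (HCT116, LXRα-transfected, 100 nM compound with or without 100 nM TO901317, 24 h) divided by RXRE activity at 100 nM. The SREBP:RXRE ratio for bexarotene is set to 1.0.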

Structure (SMILES)	Ratio
CCN(c1ccc(C(=O)O)c(F)c1)c1ccc2c(c1)C(C)(C)CCC2(C)C	0.48 - 0.65

Biological target: T2, Retinoic acid receptor RXR-alpha (Homo sapiens) (UniProt P19793)
T2 sequence (whole entry): T1 sequence (P19793 whole entry)
Assay: Agonist activity at human RXRalpha expressed in human HCT116 cells assessed as increase in RXRE-mediated transcription at 100 nM incubated for 24 hrs by RXRE luciferase reporter gene assay relative to bexarotene
Format: cell-based
Conditions: not given
In short: (§2)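 HCT-116 cells (80,000/well) co-transfected for 24 h with 250 ng RXRE-luciferase reporter (DR1 element from the rat cellular retinol binding protein II gene), 25 ng pSG5-human RXRα and 20 ng renilla. Dosed 24 h at 25, 100 or 1000 nM final; ethanol or DMSO vehicle 0.1%. Dual-luciferase read-out. Three independent assays in triplicate; bexarotene = 100%.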

Activity	Structure (SMILES)
16 to 32%	CCN(c1ccc(C(=O)O)c(F)c1)c1ccc2c(c1)C(C)(C)CCC2(C)C
16 to 32%	CCN(c1ccc(C(=O)O)cc1)c1ccc2c(c1)C(C)(C)CCC2(C)C

Biological target: Retinoid X receptor (Homo sapiens) (UniProt P28702+P48443+P19793)
Assay: Agonist activity at human RXR binding domain and activation domain expressed in human HCT116 cells assessed as rexinoid activity at 100 nM incubated for 24 hrs by luciferase reporter gene based mammalian two-hybrid assay relative to bexarotene
Format: cell-based
Conditions: not given
In short: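 HCT-116 cells plated overnight (80,000/well, DMEM with 10% FBS), co-transfected for 24 h with human RXR binding-domain (bait) and activation-domain (prey) vectors, pFR-Luc Gal4 reporter and renilla control. Treated 24 h at 25, 100 or 1000 nM final; vehicle ethanol or DMSO 0.1%. Dual-luciferase read-out. Three independent assays in triplicate; bexarotene set to 100%.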

Activity	Structure (SMILES)
Active	CCN(c1ccc(C(=O)O)c(F)c1)c1ccc2c(c1)C(C)(C)CCC2(C)C
Active	CCN(c1ccc(C(=O)O)cc1)c1ccc2c(c1)C(C)(C)CCC2(C)C

Test system: HuT78
Assay: Growth inhibition of human HUT78 cells at 200 nM incubated for 72 hrs by MTS assay relative to bexarotene
Format: functional
Conditions: HuT78, 72 h, read-out: GI
In short: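 Hut78 cells in RPMI with 10% FBS at 37°C, 5% CO2. Plated 7,500 cells/well and immediately dosed at 200 nM for 72 h. MTS read at A490; percent inhibition with media control set to 0.0, compared with bexarotene set to 100%. Mean of three independent experiments.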

Structure (SMILES)	inhibition of growth at 0.2 µM
CCN(c1ccc(C(=O)O)c(F)c1)c1ccc2c(c1)C(C)(C)CCC2(C)C	35 to 51%
CCN(c1ccc(C(=O)O)cc1)c1ccc2c(c1)C(C)(C)CCC2(C)C	55 to 80%

Biological target: T3, Retinoid X receptor (Homo sapiens, UniProt P28702+P48443+P19793)
T3 sequence (P28702 whole entry): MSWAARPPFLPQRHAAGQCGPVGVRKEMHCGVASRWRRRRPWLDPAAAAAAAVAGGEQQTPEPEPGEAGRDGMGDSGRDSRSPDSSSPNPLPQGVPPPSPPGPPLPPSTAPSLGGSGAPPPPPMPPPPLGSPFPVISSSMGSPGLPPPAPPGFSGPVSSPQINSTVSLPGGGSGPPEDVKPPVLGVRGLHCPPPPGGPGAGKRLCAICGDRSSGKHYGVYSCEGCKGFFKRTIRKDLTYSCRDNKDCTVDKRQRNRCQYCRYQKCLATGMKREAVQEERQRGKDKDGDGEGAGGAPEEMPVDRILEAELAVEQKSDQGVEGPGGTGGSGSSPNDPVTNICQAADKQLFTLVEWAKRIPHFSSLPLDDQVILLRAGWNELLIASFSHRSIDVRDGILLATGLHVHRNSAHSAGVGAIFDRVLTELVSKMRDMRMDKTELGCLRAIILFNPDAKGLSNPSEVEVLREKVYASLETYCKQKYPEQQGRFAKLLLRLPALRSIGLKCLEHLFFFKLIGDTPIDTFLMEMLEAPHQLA
T3 sequence (P48443 whole entry): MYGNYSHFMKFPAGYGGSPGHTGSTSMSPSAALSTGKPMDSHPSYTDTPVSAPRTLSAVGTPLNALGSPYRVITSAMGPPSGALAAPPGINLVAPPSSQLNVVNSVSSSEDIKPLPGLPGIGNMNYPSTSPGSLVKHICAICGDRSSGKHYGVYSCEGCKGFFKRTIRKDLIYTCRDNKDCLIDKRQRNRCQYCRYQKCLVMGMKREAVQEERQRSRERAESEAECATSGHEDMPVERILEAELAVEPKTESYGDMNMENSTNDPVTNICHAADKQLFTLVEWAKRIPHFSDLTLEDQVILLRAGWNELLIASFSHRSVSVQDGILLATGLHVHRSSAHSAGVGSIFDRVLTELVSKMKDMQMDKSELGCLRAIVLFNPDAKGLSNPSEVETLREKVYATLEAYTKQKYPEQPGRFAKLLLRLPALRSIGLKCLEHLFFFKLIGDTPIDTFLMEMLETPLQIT
T3 sequence (P19793 whole entry): T1 sequence (P19793 whole entry)
Assay: Agonist activity at human RXR binding domain and activation domain expressed in human HCT116 cells assessed as rexinoid activity incubated for 24 hrs by luciferase reporter gene based mammalian two-hybrid assay
Format: cell-based
Conditions: not given

EC50	Structure (SMILES)
0.1256 µM	CCN(c1ccc(C(=O)O)c(F)c1)c1ccc2c(c1)C(C)(C)CCC2(C)C
0.1434 µM	CCN(c1ccc(C(=O)O)cc1)c1ccc2c(c1)C(C)(C)CCC2(C)C

Biological target: T2, Retinoic acid receptor RXR-alpha (Homo sapiens)
Assay: Agonist activity at human RXRalpha expressed in human HCT116 cells assessed as increase in RXRE-mediated transcription at 25 nM incubated for 24 hrs by RXRE luciferase reporter gene assay relative to bexarotene
Format: cell-based
Conditions: not given
In short: as §2

Activity	Structure (SMILES)
27 to 66%	CCN(c1ccc(C(=O)O)c(F)c1)c1ccc2c(c1)C(C)(C)CCC2(C)C

Biological target: T2, Retinoic acid receptor RXR-alpha (Homo sapiens)
Assay: Agonist activity at human RXRalpha expressed in human HCT116 cells assessed as increase in RXRE-mediated transcription at 1000 nM incubated for 24 hrs by RXRE luciferase reporter gene assay relative to bexarotene
Format: cell-based
Conditions: not given
In short: as §2

Activity	Structure (SMILES)
Active	CCN(c1ccc(C(=O)O)c(F)c1)c1ccc2c(c1)C(C)(C)CCC2(C)C
Active	CCN(c1ccc(C(=O)O)cc1)c1ccc2c(c1)C(C)(C)CCC2(C)C

Test system: not listed separately
Assay: Mutagenicity in Saccharomyces cerevisiae D7 assessed as induction of mutagenesis by measuring forward and reverse mutations up to 0.1 mg/mL
Format: toxicity
Conditions: not given

Structure (SMILES)	Activity
CCN(c1ccc(C(=O)O)c(F)c1)c1ccc2c(c1)C(C)(C)CCC2(C)C	Non-Toxic
CCN(c1ccc(C(=O)O)cc1)c1ccc2c(c1)C(C)(C)CCC2(C)C	Non-Toxic

Biological target: T1, Retinoic acid receptor RXR-alpha/oxysterols receptor LXR-alpha
Assay: Agonist activity at human RXRalpha/LXRalpha expressed in human HCT116 cells assessed as reduction in SREBP-mediated transcription activity at 100 nM incubated for 24 hrs by luciferase reporter gene assay in presence of 100 nM LXR agonist TO901317 relative to bexarotene
Format: cell-based
Conditions: 0.1 µM
In short: as §1

Activity	Structure (SMILES)
Active	CCN(c1ccc(C(=O)O)c(F)c1)c1ccc2c(c1)C(C)(C)CCC2(C)C
Active	CCN(c1ccc(C(=O)O)cc1)c1ccc2c(c1)C(C)(C)CCC2(C)C
